This passage reports inhibition, Activity and MIC results from ChEMBL document CHEMBL2311473, “Characterization of antimicrobial, cytotoxic, and antiendotoxin properties of short peptides with different hydrophobic amino acids at "a" and "d" positions of a heptad repeat sequence” (J Med Chem, 2013).

For data set [1], the system named is Lipopolysaccharide (LPS). As to the kind of experiment: Binding affinity to LPS assessed as inhibition of LPS-induced LAL enzyme activation at 4.5 uM after 30 mins by spectrophotometric analysis. Put shortly:
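Chromogenic limulus amoebocyte lysate endotoxin kit. Peptide binding to LPS estimated from inhibition of LPS-induced LAL enzyme activation, i.e. reduced substrate colour, and reported as percentage LPS binding.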

A further data set has as its system NIH3T3. As to the kind of experiment: Cytotoxicity against mouse 3T3 cells assessed as cell viability up to 25 uM by MTT assay. The class given is cell-based. A digest of the protocol:
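Murine 3T3 fibroblasts, grown in DMEM/IMDM with 10% FCS at 37 °C, 5% CO2, seeded at 10000 cells/well. Viability after peptide exposure measured by MTT (mitochondrial dehydrogenase) across a dose range.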

Data set [2] concerns Lipopolysaccharide (LPS). As to the kind of experiment: Binding affinity to FITC-tagged LPS assessed as induction of disintegration up to 40 uM by […]. The following applies: in the assay text read “fluorescence dequenching” for “circular dichroism”. Put shortly: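 FITC-LPS (0.5 μg/mL) titrated with increasing peptide concentrations. Disaggregation read as dequenching, i.e. rise in FITC fluorescence, monitored after each addition until emission reached equilibrium.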
In general terms: Circular dichroism is the unequal absorption of left and right circularly polarised light.

Data set [3] deals with RAW264.7. As to the kind of experiment: Antiinflammatory activity in mouse RAW264.7 cells assessed as inhibition of LPS-induced IL6 secretion at 1.5 to 4.5 uM after 12 hrs by ELISA. It is filed as functional, cell-based. A digest of the protocol: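 RAW 264.7 cells treated with LPS alone or LPS plus peptide. TNF-α and IL-6 measured by ELISA in culture supernatant and expressed as percentage inhibition of LPS-induced secretion. Mean of three independent experiments, SD shown.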

In a further data set the test system is Staphylococcus aureus. As to the kind of experiment: Antibacterial activity against Staphylococcus aureus ATCC 9144 after 18 hrs by broth dilution method. It is filed as functional. The following applies: ATCC 9144, 18 h. A digest of the protocol:
(§1)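 Bacteria grown aerobically at 37 °C in Mueller-Hinton broth to mid-log phase (OD600), diluted to ~10^6 cfu/mL, then mixed 1:1 with 2-fold serial peptide dilutions in water. Incubation ~18 h at 37 °C before MIC read-out (μM).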
(In general: Broth dilution looks for growth in wells or tubes with falling amounts of substance.)

In the next data set the test system is Klebsiella pneumoniae. Description: Antibacterial activity against Klebsiella pneumoniae ATCC 27736 after 18 hrs by broth dilution method. The class given is functional. The following applies: ATCC 27736, 18 h. A digest of the protocol: as §1
The nature of data set [4]: Binding affinity to PE/PG lipid vesicles assessed as decrease in decrease in acrylamide-induced tryptophan fluorescence quenching at 1 uM. The class given is physicochemical. A digest of the protocol: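 Acrylamide quencher added in aliquots from 3.0 M stock to peptide with PC/Chol (8:1) or PE/PG (7:3) SUVs, peptide/lipid 1:100. Trp excited at 295 nm. Values corrected for dilution and vesicle-blank scatter, then fitted to Stern–Volmer F0/F = 1 + KSV[Q].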

Data set [5] relates to RAW264.7. As to the kind of experiment: Antiinflammatory activity in mouse RAW264.7 cells assessed as inhibition of LPS-induced NO production at 6 uM by Griess method. The class given is functional. Details: scale not given: the % may be the effect or the level left. A digest of the protocol: (§2)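 RAW 264.7 cells plated at 5 × 10^5/well and exposed to LPS (E. coli 0111:B4, 1 μg/mL) together with peptide at varying doses. Cells with and without LPS served as maximum and basal NO controls. Nitrite in the supernatant measured by Griess reagent at 548 nm against a sodium nitrite standard curve, and percent inhibition of NO calculated.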
(The Griess reaction detects nitrite, a stable product of nitric oxide.)

Data set [6] has as its system Lipopolysaccharide (LPS). As to the kind of experiment: Binding affinity to LPS assessed as increase in helical structure at 36 uM by circular dichroism analysis. A digest of the protocol: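 CD spectra of peptides (36 μM) recorded alone and with LPS at 3.8 and 6.25 μM.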
In another data set the test system is Escherichia coli. Description: Bactericidal activity against Escherichia coli ATCC 10536 assessed as induction of membrane damage at 5 uM after 30 mins by propidium iodide staining-based flow cytometric analysis. It is filed as functional, organism-based. A digest of the protocol:
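Mid-log E. coli incubated with peptide (~5.0 μM) 30 min at 37 °C with shaking. Cells washed twice in PBS, stained with propidium iodide 30 min at 4 °C, washed and resuspended. 10000 events per sample by flow cytometry, compared with peptide-free control.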

The test system of another data set is Candida albicans. As to the kind of experiment: Antifungal activity against Candida albicans after 48 hrs by NCCLS microbroth dilution method. The class given is functional. Put shortly: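 Microbroth dilution in MOPS-buffered RPMI 1640 following NCCLS guidelines. Inoculum 1−5 × 10^3 cells/mL, peptide range 50−0.36 (mass/mL). Plates held in a moist chamber at 35 °C and A492 read after 48 h (Candida spp.), 72 h (A. fumigatus, S. schenckii, C. neoformans) or 96 h (T. mentagrophytes). MIC taken as 90% growth inhibition versus growth control.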

Data set [7] in a line: Binding affinity to PE/PG lipid vesicles assessed as increase in helical structure at 36 uM by circular dichroism analysis. It is filed as physicochemical. Put shortly:
(§3)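 Peptides (~36 μM) with ~500 μM PC/Chol (8:1 w/w) or PE/PG (7:3 w/w) vesicles. CD spectra 250–190 nm at ~30 °C in 0.2 cm cuvette; 4–6 scans averaged at 20 nm/min, 0.5 nm interval.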

Data set [8] in a line: Binding affinity to PC/Chol lipid vesicles assessed as increase in helical structure at 36 uM by circular dichroism analysis. It is filed as physicochemical. A digest of the protocol: as §3
In data set [9] the test system is RAW264.7. Description: Antiinflammatory activity in mouse RAW264.7 cells assessed as inhibition of LPS-induced NO production at 3 uM by Griess method. It is filed as functional. Details: scale not given: the % may be the effect or the level left. Put shortly:
as §2

Values after ≈ are worked out from the molar mass of the structure shown. Active and inactive are the calls of the source. The calls are words filed in the database; no cut-off is given here. Where only a bound is given, the exact number is not on record here.

In general, inhibition refers to the share of the control response that was lost under treatment. In general, MIC refers to the lowest concentration found to suppress growth.

With `C[C@H](N)C(=O)O` [ALANINE], the inhibition in the data set on Lipopolysaccharide (LPS) [1] stood at 3%. Moreover, the Activity entry with NIH3T3 was “Toxic”; in data set [4], “Active”; with RAW264.7 [5] it was 13%. The result with Lipopolysaccharide (LPS) [2], in the data set with Lipopolysaccharide (LPS) [6] and in the data set on Escherichia coli was Active. Besides, the inhibition result in the data set with RAW264.7 [3] was “Active”. In addition, the minimum inhibitory concentration (MIC) in the data set with Staphylococcus aureus was 6.25 µM (≈ 0.557 µg/mL); in the data set on Klebsiella pneumoniae, 25 µM (≈ 2.23 µg/mL); in the data set on Candida albicans it was above 25 µM.

As for `CC(C)C[C@H](N)C(=O)O` [LEUCINE], the inhibition with Lipopolysaccharide (LPS) [1] is 72%. Moreover, the Activity result in the data set with NIH3T3 is “Toxic”; in [7] it was “Active”; in data set [8], “Active”; with RAW264.7 [9], 90%; in [4] it was “Active”. For the same compound, the result in the data set on Lipopolysaccharide (LPS) [2], in the data set with Lipopolysaccharide (LPS) [6] and in the data set with Escherichia coli was Active. In addition, in the data set with RAW264.7 [3], the inhibition result was “Active”. Further, the MIC against Staphylococcus aureus turned out to be 6.25 µM (≈ 0.82 µg/mL); with Klebsiella pneumoniae, 6.2 µM (≈ 0.813 µg/mL); with Candida albicans it was 3.1 µM (≈ 0.407 µg/mL).

As for `CC(C)[C@H](N)C(=O)O` [VALINE], the inhibition in the data set with Lipopolysaccharide (LPS) [1] amounted to 8%. For the same compound, the Activity result with NIH3T3 is on record as “Toxic”; in [7] it was “Active”; in data set [4] it was “Active”; in the data set with RAW264.7 [5], 50%. Moreover, the result in the data set on Lipopolysaccharide (LPS) [2], in the data set on Lipopolysaccharide (LPS) [6] and in the data set on Escherichia coli was Active. The inhibition entry with RAW264.7 [3] is “Active”. Besides, the MIC amounted to 5.1 µM (≈ 0.597 µg/mL) against Staphylococcus aureus, 3.2 µM (≈ 0.375 µg/mL) with Klebsiella pneumoniae and 9.6 µM (≈ 1.12 µg/mL) against Candida albicans.
